We go through 4 compounds from publication PMC6694902 (Journal of Taibah University Medical Sciences, 2017).

In brackets after ≈: the same amount, converted by molar mass.

Assay [1] has as its system Klebsiella pneumoniae (MTCC 109). Particulars: reported earlier by the authors ref 6; cited from earlier work.
Assay [2] relates to Candida albicans (MTCC 3017). Briefly: Minimum inhibitory concentration. It is filed as cell-based. The following applies: for Minimum inhibitory concentration (MIC), C. albicans: 31.25–500 µg/mL tested, 37 °C, 18–24 h. In short, it runs like this: (§1)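 MIC was determined in agar wells on Sabouraud dextrose agar seeded with the fungal strain (McFarland 0.5, 1.5 × 10^6 CFU/mL). DMF stocks at 1 mg/mL were diluted two-fold to five levels (31.25–500 µg/mL) and loaded into wells, with fluconazole as reference. After 18–24 h at 37 °C, the lowest inhibitory concentration was taken as the MIC.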

Assay [3] has as its system Staphylococcus aureus (res). Put plainly: Agar well diffusion, zone of inhibition. It is filed as cell-based. The following applies: mean ± S.D., n = 6; resistant to norfloxacin, ofloxacin, ampicillin, cefotaxime. In short, it runs like this: (§2)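 Agar well diffusion on nutrient agar. K. pneumoniae MTCC 109 came from IMTECH; S. aureus (res) was an Utkal University isolate. Plates were seeded with 1.5 × 10^6 CFU/mL suspensions (McFarland 0.5). Test compounds were dissolved in DMF (1 mg/mL stock) and placed in wells, with amoxicillin and ampicillin as references. Plates were kept at 37 °C for 18–24 h, then zones were read.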
For orientation: A growth-free zone around the sample is the usual read-out of agar diffusion tests.

Assay [4] is described as follows: DPPH radical scavenging assay. In kind it is biochemical. Particulars: mean ± S.D., n = 3; for IC50 (DPPH radical scavenging): graphically determined. In short, it runs like this: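 DPPH scavenging, a modified method, was read as absorbance at 517 nm for test compounds at several concentrations. BHT served as standard, and DPPH in methanol served as control. Percent inhibition was calculated from control and sample absorbances, and IC50 was obtained graphically. Data were analysed by one-way ANOVA with Dunnett's post hoc test.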

Assay [5] relates to Escherichia coli (res). Put plainly: Agar well diffusion, zone of inhibition. It is filed as cell-based. Particulars: mean ± S.D., n = 6; resistant to norfloxacin, ofloxacin, ampicillin, cefixime, nitrofurantoin. In outline: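 Clinical isolate from a faecal sample (Bhubaneswar hospital). Nutrient agar plates were seeded with a 1.5 × 10^6 CFU/mL suspension matched to McFarland 0.5. Test compound was loaded into the agar wells from a DMF stock (1 mg/mL). Plates were incubated at 37 °C for 18–24 h and the inhibition zone was read. Amoxicillin and ampicillin were the reference antibiotics.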

Assay [6] relates to Escherichia coli (res). Briefly: Minimum inhibitory concentration. In kind it is cell-based. The following applies: for Minimum inhibitory concentration (MIC), E. coli (res): 31.25–500 µg/mL tested, 37 °C, 18–24 h. In outline: (§3)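 MIC was determined in nutrient agar wells seeded with bacteria (McFarland 0.5, 1.5 × 10^6 CFU/mL). E. coli (res) and S. aureus (res) were clinical isolates; K. pneumoniae was MTCC 109. DMF stocks at 1 mg/mL were diluted two-fold to five levels (31.25–500 µg/mL) in wells, with amoxicillin and ampicillin as references. Plates were incubated at 37 °C for 18–24 h.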

Assay [7] has as its system Klebsiella pneumoniae (MTCC 109). Briefly: Agar well diffusion, zone of inhibition. In kind it is cell-based. Particulars: mean ± S.D., n = 6. In outline:
as §2

The test system of assay [8] is Cryptococcus neoformans. Put plainly: Agar well diffusion, zone of inhibition. It is filed as cell-based. The following applies: mean ± S.D., n = 6. In outline:
(§4)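 Agar well diffusion on Sabouraud dextrose agar. C. albicans MTCC 3017 came from IMTECH; C. neoformans was an Utkal University strain. Plates were seeded with 1.5 × 10^6 CFU/mL suspensions (McFarland 0.5). Test compounds were dissolved in DMF (1 mg/mL stock) and loaded into wells, with fluconazole as reference. Incubation was 37 °C for 18–24 h, and zones were measured.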

For assay [9], the system named is Cryptococcus neoformans. Put plainly: Minimum inhibitory concentration. The following applies: for Minimum inhibitory concentration (MIC), C. neoformans: 31.25–500 µg/mL tested, 37 °C, 18–24 h. In kind it is cell-based. In short, it runs like this:
as §1

Assay [10] relates to Staphylococcus aureus (res). Put plainly: Minimum inhibitory concentration. In kind it is cell-based. The following applies: for Minimum inhibitory concentration (MIC), S. aureus (res): 31.25–500 µg/mL tested, 37 °C, 18–24 h. In short, it runs like this:
as §3

For assay [11], the system named is Candida albicans (MTCC 3017). Briefly: Agar well diffusion, zone of inhibition. In kind it is cell-based. The following applies: mean ± S.D., n = 6. In outline:
as §4

Assay [12] deals with Klebsiella pneumoniae (MTCC 109). Put plainly: Minimum inhibitory concentration. It is filed as cell-based. Particulars: for Minimum inhibitory concentration (MIC), K. pneumoniae: 31.25–500 µg/mL tested, 37 °C, 18–24 h. In short, it runs like this: as §3

With `COc1ccc(/N=C/c2cc(/N=N/c3cccc([N+](=O)[O-])c3)ccc2[O][Co][O]c2ccc(/N=N/c3cccc([N+](=O)[O-])c3)cc2/C=N/c2ccc(OC)cc2)cc1` [5a(Co Lig2), bis[2-{(E)-(4-methoxyphenylimino)methyl}-4-{(E)-(3-nitrophenyl)diazenylphenoxy}cobalt]], the “antibacterial activity against K. pneumoniae” value in assay [1] was “significant antibacterial activity”.

For the compound `Cc1cc(N=Nc2ccc([O][Cu][O]c3ccc(N=Nc4ccc(Br)c(C)c4)cc3C=Nc3nc(-c4ccc(Cl)cc4)cs3)c(C=Nc3nc(-c4ccc(Cl)cc4)cs3)c2)ccc1Br` [Compound 6e, Bis[4-{(4-bromo-3-methylphenyl)diazenyl}-2-{(4-(4-chlorophenyl)thiazol-2-ylimino)methyl}phenoxy] copper,], the “Minimum inhibitory concentration (MIC), C. albicans” value in assay [2] came out at 250 µg/mL. Also, the “zone of inhibition, S. aureus (res)” value in [3] is given as 14.5 ± 1.52 mm. For the same compound, the “% Inhibition (DPPH)” value was determined as 31.24 ± 0.06% in assay [4] (Conc. 10 μg/mL), 41.31 ± 0.02% in [4] (Conc. 30 μg/mL), 51.77 ± 0.08% in assay [4] (Conc. 50 μg/mL) and 79.89 ± 0.04% in [4] (Conc. 70 μg/mL). For the same compound, the “IC50 (DPPH radical scavenging)” value in assay [4] is 46 ± 0.98 µg/mL. Moreover, in the assay on Escherichia coli (res) [5], the “zone of inhibition, E. coli (res)” value was determined as 14.83 ± 2.56 mm. Further, the “Minimum inhibitory concentration (MIC), E. coli (res)” value in the assay with Escherichia coli (res) [6] came out at 62.5 µg/mL. For the same compound, the “zone of inhibition, K. pneumoniae” value in [7] is given as 15.83 ± 2.23 mm. Moreover, the “zone of inhibition, C. neoformans” value in the assay on Cryptococcus neoformans [8] was 10.5 ± 1.52 mm. Also, the “Minimum inhibitory concentration (MIC), C. neoformans” value in the assay on Cryptococcus neoformans [9] worked out at 250 µg/mL. In [10], the “Minimum inhibitory concentration (MIC), S. aureus (res)” value worked out at 62.5 µg/mL. Also, the “zone of inhibition, C. albicans” value in assay [11] was 11.17 ± 6.21 mm. Also, in assay [12], the “Minimum inhibitory concentration (MIC), K. pneumoniae” value amounted to 31.25 µg/mL.

As to `Cc1cc(N=Nc2ccc([O][Cu][O]c3ccc(N=Nc4ccc(Br)c(C)c4)cc3C=Nc3nc(-c4ccccc4)cs3)c(C=Nc3nc(-c4ccccc4)cs3)c2)ccc1Br` [Compound 6b, Bis[{4-((4-bromo-3-methylphenyl)diazenyl)-2-((4-phenylthiazol-2-ylimino)methyl)phenoxy}] copper,], the “Minimum inhibitory concentration (MIC), C. albicans” value in [2] turned out to be 125 µg/mL. For the same compound, in assay [3], the “zone of inhibition, S. aureus (res)” value is recorded as 18.33 ± 1.75^∗ mm. The “% Inhibition (DPPH)” value was determined as 28.43 ± 0.07% in assay [4] (Conc. 10 μg/mL), 41.83 ± 0.02% in assay [4] (Conc. 30 μg/mL), 51.41 ± 0.05% in [4] (Conc. 50 μg/mL) and 79.97 ± 0.06% in assay [4] (Conc. 70 μg/mL). The “IC50 (DPPH radical scavenging)” value in [4] amounted to 48 ± 0.89 µg/mL. Besides, the “zone of inhibition, E. coli (res)” value in the assay with Escherichia coli (res) [5] is 15.83 ± 1.84^∗ mm. Besides, the “Minimum inhibitory concentration (MIC), E. coli (res)” value with Escherichia coli (res) [6] came to 31.25 µg/mL. Moreover, the “zone of inhibition, K. pneumoniae” value in assay [7] was 16 ± 2.37^∗ mm. The “zone of inhibition, C. neoformans” value in the assay with Cryptococcus neoformans [8] is recorded as 12.67 ± 1.51 mm. Further, the “Minimum inhibitory concentration (MIC), C. neoformans” value in the assay with Cryptococcus neoformans [9] stood at 250 µg/mL. Moreover, in assay [10], the “Minimum inhibitory concentration (MIC), S. aureus (res)” value was found to be 31.25 µg/mL. Moreover, the “zone of inhibition, C. albicans” value in assay [11] was 13.33 ± 2.34 mm. For the same compound, in [12], the “Minimum inhibitory concentration (MIC), K. pneumoniae” value turned out to be 31.25 µg/mL.

In the case of `Cc1cc(N=Nc2ccc(O)c(C=O)c2)ccc1Br` [Compound 4e, 5-[(4-Bromo-3-methylphenyl)diazenyl]-2-hydroxybenzaldehyde], the MIC was found to be 500 µg/mL (≈ 1570 µM) in [2] (Candida albicans, MTCC3017, read-out: Minimum inhibitory concentration (MIC), C. albicans); 31.2 µg/mL (≈ 97.9 µM) with Escherichia coli (res) [6] (Escherichia coli, read-out: Minimum inhibitory concentration (MIC), E. coli (res), 31.25–500 µg/mL tested, 37 °C, 18–24 h); 250 µg/mL (≈ 783 µM) with Cryptococcus neoformans [9] (Cryptococcus neoformans, read-out: Minimum inhibitory concentration (MIC), C. neoformans); 31.2 µg/mL (≈ 97.9 µM) in assay [10] (Staphylococcus aureus, read-out: Minimum inhibitory concentration (MIC), S. aureus (res), 31.25–500 µg/mL tested, 37 °C, 18–24 h); 31.2 µg/mL (≈ 97.9 µM) in assay [12] (Klebsiella pneumoniae, MTCC109, read-out: Minimum inhibitory concentration (MIC), K. pneumoniae, 31.25–500 µg/mL tested, 37 °C, 18–24 h). Besides, the “zone of inhibition, S. aureus (res)” value in assay [3] is 16.17 ± 2.04^∗ mm. The “% Inhibition (DPPH)” value in [4] (Conc. 10 μg/mL) came out at 17.96 ± 0.03%; in assay [4] (Conc. 30 μg/mL) it was 29.54 ± 0.05%; in [4] (Conc. 50 μg/mL) it was 33.64 ± 0.09%; in [4] (Conc. 70 μg/mL), 56.39 ± 0.08%. Further, the “IC50 (DPPH radical scavenging)” value in assay [4] stood at 72 ± 1.4 µg/mL (≈ 226 µM). In the assay on Escherichia coli (res) [5], the “zone of inhibition, E. coli (res)” value was 15.83 ± 1.47^∗ mm. Besides, the “zone of inhibition, K. pneumoniae” value in assay [7] worked out at 15.17 ± 2.14 mm. For the same compound, the “zone of inhibition, C. neoformans” value in the assay on Cryptococcus neoformans [8] stood at 12.5 ± 1.52 mm. In addition, in [11], the “zone of inhibition, C. albicans” value came to 10.17 ± 1.84 mm.
